Values after ≈ are worked out from the molar mass of the structure shown. Active and inactive are the calls of the source. No cut-off for these calls is given here.
Key:
Setaria cervi [1] = assay: Antifilarial activity against Setaria cervi microfilariae after 24 hrs by MTT assay; type: functional
How it was run: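 Bovine S. cervi microfilariae incubated with compounds (DMSO-dissolved) in RPMI-1640 + 10% FBS, 5% CO2, 24 h. Worms washed in PBS; ~1×10^3 suspended in 0.3 ml MTT 0.25 mg/ml, 37 °C 2 h in dark. Formazan dissolved in DMSO, absorbance at 595 nm. Percent inhibition computed; LC50 fitted; ≥4 repeats, mean ± SE.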

Setaria cervi [2] = assay: Antifilarial activity against Setaria cervi adult after 24 hrs by MTT assay; type: functional, organism-based
How it was run: (§1)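 S. cervi mf or adults cultured in RPMI-1640 with 10% FBS, 5% CO2, 24 h with compounds dissolved in DMSO. Worms washed in PBS, ~1×10^3 put in 0.25 mg/ml MTT for 2 h at 37 °C in the dark. Formazan dissolved in DMSO, A595. Percent inhibition computed, LC50 fitted; at least four repeats, mean ± SE.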

Setaria cervi [3] = assay: Antifilarial activity against Setaria cervi oocytes after 24 hrs by MTT assay; type: functional, organism-based
Setaria cervi [4] = assay: Antifilarial activity against Setaria cervi microfilariae after 3 hrs by trypan blue exclusion assay; type: functional, organism-based
How it was run: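 After treatment, the culture was mixed and 100 μL holding parasites moved into fresh medium and put back in the CO2 incubator. Viability read by trypan blue staining, dead worms blue. Viability % = live / total microfilariae.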

Setaria cervi [5] = assay: Antifilarial activity against Setaria cervi adult after 3 hrs by trypan blue exclusion assay; type: functional, organism-based
Setaria cervi [6] = assay: Induction of chromatin condensation in Setaria cervi microfilariae by Hoechst 33342 staining-based […] microscopic analysis; type: functional, organism-based
How it was run: (§2)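 Treated mf washed in PBS (pH 7.2), fixed in paraformaldehyde and stained 5 min with 1 mg/mL Hoechst 33342. Mounted on poly-L-lysine slides and imaged by fluorescence microscopy at […].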

Setaria cervi [7] = assay: Antifilarial activity against Setaria cervi microfilaria forms after 24 hrs by MTT assay; type: functional, organism-based; how it was run: as §1
Setaria cervi [8] = assay: Antifilarial activity against Setaria cervi microfilariae assessed as reduction in worm movement measured every 6 hrs up to 24 hrs by microscopy; type: functional, organism-based
How it was run: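 About 1×10^5 S. cervi mf per well in RPMI-1640 with 10% FBS at 5% CO2, given a dose series. Motility checked by microscope every 6 h up to 24 h and scored 4 (highly motile) down to 0 (dead). IC50 and MIC calculated from scores; three experiments in triplicate, mean ± SE.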

Setaria cervi [9] = assay: Antifilarial activity against Setaria cervi microfilariae after 3 hrs
WI-38 = assay: Cytotoxicity against human WI38 cells after 24 hrs by MTT assay; type: cell-based; details: WI-38, 24 h
How it was run: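 WI-38 normal human lung fibroblasts, 2.0×10^4 per well, grown 24 h, then treated 24 h at 0–50 µg/mL. MTT 0.5 mg/mL added in phenol red-free RPMI with 5% FBS, 4 h at 37 °C, 5% CO2. Formazan dissolved in DMSO, A570.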

[10] = Selectivity ratio of IC50 for human WI38 cells to IC50 for Setaria cervi microfilariae; type: toxicity; details: read-out: Ratio IC50
Setaria cervi [11] = assay: Induction of reactive oxygen species generation in Setaria cervi microfilariae at 1 to 10 uM by NBT assay; type: functional, organism-based
How it was run: (§3)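 Treated mf or adults pelleted at 7500 rpm, washed in PBS (50 mM, pH 7.0), then incubated in 2% NBT for 2 h at 37 °C. Washed in PBS and methanol, formazan dissolved in 2M KOH/DMSO for 10–15 min at room temperature, absorbance read at 620 nm.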

Setaria cervi [12] = assay: Induction of reactive oxygen species generation in Setaria cervi adult form at 1 to 10 uM by NBT assay; type: functional, organism-based; how it was run: as §3
Setaria cervi [13] = assay: Induction of chromatin condensation in Setaria cervi microfilariae at 5 ug/ml after 3 hrs by Hoechst 33342 staining-based […] microscopic analysis; type: functional, organism-based; how it was run: as §2
Setaria cervi [14] = assay: Induction of apoptosis in Setaria cervi microfilariae at 1 to 5 ug/ml by acridine orange/ethidium bromide staining-based fluorescence microscopic analysis; type: functional, organism-based
How it was run: (§4)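 Treated mf or oocytes stained with AO and EtBr mixed 1:1 (from […] stocks in 0.1 M PBS). Viewed under fluorescence microscope on glass slides; orange EtBr signal marks lost membrane integrity.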

Setaria cervi [15] = assay: Induction of apoptosis in Setaria cervi oocytes at 1 to 5 ug/ml by acridine orange/ethidium bromide staining-based fluorescence microscopic analysis; type: functional, organism-based; how it was run: as §4
Setaria cervi [16] = assay: Induction of apoptosis in Setaria cervi microfilaria assessed as viable cells at 50 ug/ml after 6 hrs by Annexin V-FITC/propidium iodide staining-based flow cytometric analysis (reference value: 97.66%); type: functional
Setaria cervi [17] = assay: Induction of apoptosis in Setaria cervi microfilaria assessed as early apoptotic cells at 50 ug/ml after 6 hrs by Annexin V-FITC/propidium iodide staining-based flow cytometric analysis (reference value: 2.11%); type: functional
Setaria cervi [18] = assay: Induction of apoptosis in Setaria cervi microfilaria assessed as late apoptotic cells at 50 ug/ml after 6 hrs by Annexin V-FITC/propidium iodide staining-based flow cytometric analysis (reference value: 0.21%); type: functional
Setaria cervi [19] = assay: Induction of apoptosis in Setaria cervi microfilaria assessed as necrotic cells at 50 ug/ml after 6 hrs by Annexin V-FITC/propidium iodide staining-based flow cytometric analysis (reference value: 0.02%); type: functional
Setaria cervi [20] = assay: Induction of apoptosis in Setaria cervi oocytes assessed as viable cells at 50 ug/ml after 6 hrs by Annexin V-FITC/propidium iodide staining-based flow cytometric analysis (reference value: 90.03%); type: functional
Setaria cervi [21] = assay: Induction of apoptosis in Setaria cervi oocytes assessed as early apoptotic cells at 50 ug/ml after 6 hrs by Annexin V-FITC/propidium iodide staining-based flow cytometric analysis (reference value: 8.19%); type: functional
Setaria cervi [22] = assay: Induction of apoptosis in Setaria cervi oocytes assessed as late apoptotic cells at 50 ug/ml after 6 hrs by Annexin V-FITC/propidium iodide staining-based flow cytometric analysis (reference value: 0.64%); type: functional
Setaria cervi [23] = assay: Induction of apoptosis in Setaria cervi oocytes assessed as necrotic cells at 50 ug/ml after 6 hrs by Annexin V-FITC/propidium iodide staining-based flow cytometric analysis (reference value: 1.14%); type: functional
Setaria cervi [24] = assay: Induction of apoptosis in Setaria cervi oocytes at 1 to 10 ug/ml after 6 hrs by Annexin V-FITC/propidium iodide staining-based fluorescence microscopic analysis; type: functional, organism-based
How it was run: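 Oocytes taken from gravid S. cervi females, cultured in RPMI-1640 with FBS and treated at 1 and 10 μg/mL. Washed, suspended in PBS (50 mM, pH 7.2), spun at 7500 rpm for 5 min, stained with Annexin V-FITC/PI. Imaged by inverted fluorescence microscope.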

Setaria cervi [25] = assay: Induction of apoptosis in Setaria cervi adult form assessed as increase in EGL1 protein levels after 24 hrs by Western blot analysis; type: functional, organism-based
How it was run: (§5)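 Adult worms treated 24 h at 10, 50 and 100 μg/mL. Protein measured by Lowry; 100 μg run on 12.5% SDS-PAGE and blotted to PVDF. Blocked in 10% skim milk, anti-EGL-1, CED-3 or CED-9 overnight at 4 °C, then alkaline phosphatase secondary for 6 h. BCIP/NBT detection, GAPDH loading control, band densitometry.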

Setaria cervi [26] = assay: Induction of apoptosis in Setaria cervi adult form assessed as increase in CED3 protein levels after 24 hrs by Western blot analysis; type: functional, organism-based; how it was run: as §5
Setaria cervi [27] = assay: Induction of apoptosis in Setaria cervi adult form assessed as decrease in CED9 protein levels after 24 hrs by Western blot analysis; type: functional, organism-based; how it was run: as §5

Compound | Activity (Setaria cervi [1]) | LC50 (Setaria cervi [1]) [µg/mL] | Activity (Setaria cervi [2]) | Activity (Setaria cervi [3]) | Activity (Setaria cervi [4]) | Activity (Setaria cervi [5]) | Activity (Setaria cervi [7]) | IC50 (Setaria cervi [8]) [µg/mL] | MIC (Setaria cervi [8]) [µg/mL] | IC50 (Setaria cervi [9]) [µg/mL] | other results
COc1ccc(SSC(=S)N2CCCCC2)cc1 | Dose-dependent effect | 6.94 (≈ 23.2 µM) | Dose-dependent effect | Active | Dose-dependent effect | Dose-dependent effect | Active | 4.61 (≈ 15.4 µM) | 2.3 (≈ 7.68 µM) | 4.61 (≈ 15.4 µM) | Activity (Setaria cervi [6]): Active
S=C(SSc1ncccn1)N1CCCCC1 | Dose-dependent effect | 5.1 (≈ 18.8 µM) | Dose-dependent effect | Active | Dose-dependent effect | Dose-dependent effect | Active | 4.75 (≈ 17.5 µM) | 2.39 (≈ 8.81 µM) | 4.75 (≈ 17.5 µM) | IC50 (WI-38): 10.6 µg/mL (≈ 39.1 µM); selectivity ratio [10]: 5; Activity (Setaria cervi [11]): Active; Activity (Setaria cervi [6]): Active
COc1ccc(SSC(=S)N2CCc3ccccc3C2)cc1 | – | 126 (≈ 361 µM) | – | – | – | – | – | 31.4 (≈ 90.4 µM) | 10.5 (≈ 30.1 µM) | – | –
S=C(SSc1ncccn1)N1CCOCC1 | Dose-dependent effect | 6.17 (≈ 22.6 µM) | Dose-dependent effect | Active | Dose-dependent effect | Dose-dependent effect | Active | 5.5 (≈ 20.1 µM) | 0.97 (≈ 3.55 µM) | 5.5 (≈ 20.1 µM) | Activity (Setaria cervi [6]): Active
S=C(SSc1cccc2ccccc12)N1CCC(Cc2ccccc2)CC1 | – | 243 (≈ 593 µM) | – | – | – | – | – | 60.7 (≈ 148 µM) | 20.2 (≈ 49.4 µM) | – | –
S=C(SSc1ncccn1)N1CCc2ccccc2C1 | – | 124 (≈ 389 µM) | – | – | – | – | – | 31.1 (≈ 97.3 µM) | 10.4 (≈ 32.4 µM) | – | –
Cc1ccc(SSC(=S)N2CCCCC2)cc1 | Dose-dependent effect | 3.89 (≈ 13.7 µM) | Dose-dependent effect | Active | Dose-dependent effect | Dose-dependent effect | Active | 0.708 (≈ 2.5 µM) | 0.358 (≈ 1.26 µM) | 0.708 (≈ 2.5 µM) | IC50 (WI-38): 19.8 µg/mL (≈ 70 µM); selectivity ratio [10]: 25; Activity (Setaria cervi [12]): Active; Activity (Setaria cervi [11]): Active; Activity (Setaria cervi [13]): Active; Activity (Setaria cervi [14]): Dose-dependent effect; Activity (Setaria cervi [15]): Dose-dependent effect; Activity (Setaria cervi [16]): 68.55%; Activity (Setaria cervi [17]): 15.6%; Activity (Setaria cervi [18]): 15.82%; Activity (Setaria cervi [19]): 0.01%; Activity (Setaria cervi [20]): 70.84%; Activity (Setaria cervi [21]): 13.3%; Activity (Setaria cervi [22]): 11.3%; Activity (Setaria cervi [23]): 4.47%; Activity (Setaria cervi [24]): Dose-dependent effect; Activity (Setaria cervi [25]): Dose-dependent effect; Activity (Setaria cervi [26]): Dose-dependent effect; Activity (Setaria cervi [27]): Dose-dependent effect
S=C(SSc1ccccn1)N1CCCCC1 | – | 97.3 (≈ 360 µM) | – | – | – | – | – | 24.3 (≈ 89.9 µM) | 8.69 (≈ 32.1 µM) | – | –
Cc1ccc(SSC(=S)N2CCC(Cc3ccccc3)CC2)cc1 | – | 22.5 (≈ 60.3 µM) | – | – | – | – | – | 19.6 (≈ 52.6 µM) | 1.22 (≈ 3.27 µM) | – | –
S=C(SSc1cccc2ccccc12)N1CCCC1 | – | 90.3 (≈ 296 µM) | – | – | – | – | – | 22.6 (≈ 73.9 µM) | 7.52 (≈ 24.6 µM) | – | –
COc1ccc(SSC(=S)N2CCOCC2)cc1 | – | 80.3 (≈ 266 µM) | – | – | – | – | – | 20.1 (≈ 66.6 µM) | 6.69 (≈ 22.2 µM) | – | –
COc1ccc(SSC(=S)N2CCC(Cc3ccccc3)CC2)cc1 | – | 248 (≈ 638 µM) | – | – | – | – | – | 62.1 (≈ 159 µM) | 20.7 (≈ 53.1 µM) | – | –

Source: ChEMBL document CHEMBL4138225, “Development of novel anti-filarial agents using carbamo(dithioperoxo)thioate derivatives” (Eur J Med Chem, 2018)
